NR3A LBD binder: binders of NR3A ligand-binding domain, primary screen, biophysical, differential scanning fluorimetry, uHTS | 340,000 tested, 2.5% active | Tm shift relative to glycine control, % at 25 µM | NR3A LBD differential scanning fluorimetry, Tm shift; 0% = protein alone, 100% = glycine-bound protein;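 active = melting temperature shift of at least 10% of the positive control shift, at one fixed dose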
NadD block: inhibitors of S. aureus NadD, primary screen, biochemical, colorimetric, uHTS | 360,000 tested, 0.78% active | purified NadD enzyme, colorimetric absorbance read-out | inhibition, % at 20 µM | Nicotinate-nucleotide adenylyltransferase NadD (Staphylococcus aureus N315) | AID 602399, 2012; in the data active = inhibition above about 26%
SENP1 FRET inh: human SENP1 catalytic domain inhibitors, primary screen, biochemical, FRET, uHTS | inhibition, % at 10 µM | recombinant SENP1 catalytic domain, CyPet-SUMO1-YPet FRET cleavage | AID 624204, 2012 | Sentrin-specific protease 1 (Homo sapiens), Q9P0U3 | 360,000 tested, 0.21% active;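 active = inhibition at least 30% at 10 µM, raw YFP signal under a set limit, fluorescence ratio 0.5 to 1.5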
Target sequence (Q9P0U3 419-644 limits assumed): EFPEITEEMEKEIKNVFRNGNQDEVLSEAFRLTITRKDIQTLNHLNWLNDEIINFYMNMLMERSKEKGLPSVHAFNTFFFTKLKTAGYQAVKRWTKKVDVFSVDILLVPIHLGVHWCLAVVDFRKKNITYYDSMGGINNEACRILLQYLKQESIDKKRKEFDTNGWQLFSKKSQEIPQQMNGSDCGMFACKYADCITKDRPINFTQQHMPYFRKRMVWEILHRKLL
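Material: hSENP1 catalytic domain, recombinant; medium: Tris pH 8 with BME, BSA, NP40 and catalase; compound: single concentration of 10 µM compound, 0.5% DMSO final; technique: FRET read of cyan and yellow fluorescence; timing: 50 min enzyme reaction, room temperature, light-protected; reagent: SFCypet-SUMO1-SFYpet substrate at 25 nM; control set: no-enzyme low, enzyme-DMSO high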
UCH37 inh: inhibitors of human UCH37 deubiquitinase, primary screen, biochemical, Ub-AMC cleavage, fluorescence; Ubiquitin carboxyl-terminal hydrolase isozyme L5 (Homo sapiens), Q9Y5K5; purified proteasome/UCH37; inhibition, % (test concentration not listed); 330,000 tested, 0.33% active; AID 588478, 2011;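 active = mean inhibition over replicate wells above about 20%, limit read from the data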
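Assay system: Proteasome-bound UCH37. Buffer or medium: pH 7.4 Tris-HCl (50 mM) with ovalbumin, ATP-MgCl2, DTT. Incubation: 30 min preincubation with enzyme, 25 min cleavage at room temperature. Measured by: fluorescence, ex 355 nm, em 460 nm. Read-out basis: percent inhibition. Control set: wells without proteasome as full block, compound-free enzyme plus substrate as uninhibited.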
ATG4B inh: ATG4B protease inhibitors, primary screen, biochemical, fluorescence, uHTS; ATG4B cleavage of LC3-PLA2, NBD-HPC fluorescence, 1 h; 340,000 tested, 0.51% active; inhibition, % at 8.33 µM; Cysteine protease ATG4B (Homo sapiens), Q9Y4P1; in the data active = inhibition above about 40%
Target sequence (Q9Y4P1 whole entry, looked up): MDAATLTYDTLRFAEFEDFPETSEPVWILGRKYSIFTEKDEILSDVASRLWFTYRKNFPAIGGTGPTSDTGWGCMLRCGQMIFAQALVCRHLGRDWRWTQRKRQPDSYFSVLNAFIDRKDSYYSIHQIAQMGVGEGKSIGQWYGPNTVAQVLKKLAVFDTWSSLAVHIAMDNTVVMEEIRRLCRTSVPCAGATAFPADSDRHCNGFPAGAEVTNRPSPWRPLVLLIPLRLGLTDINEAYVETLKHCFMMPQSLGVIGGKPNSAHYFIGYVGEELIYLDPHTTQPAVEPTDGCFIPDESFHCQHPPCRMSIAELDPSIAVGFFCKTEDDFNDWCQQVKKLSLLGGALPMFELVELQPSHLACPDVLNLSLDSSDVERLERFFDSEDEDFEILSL
ATG4B conf: ATG4B protease inhibitors, retest, confirmation, biochemical, fluorescence, single concentration. 320 tested, 92% active. ATG4B protease fluorescent substrate cleavage assay. shares compounds with ATG4B inh. inhibition, % at 8.33 µM; in the data active = inhibition above about 39%
PLA2 counter: PLA2 enzyme inhibition, counter-screen for ATG4B inhibitor project, biochemical, single concentration, uHTS hits; shares compounds with ATG4B inh; purified PLA2, NBD-C6-HPC fluorescence, 45 min; inhibition, % at 8.33 µM; 1,600 tested, 66% active; in the data active = inhibition above about 50%
A number is an active result; i = inactive; nt = no result given. In the library only some 3.6% were active in any assay of this set; here they are far more common.

SMILES	NR3A LBD binder	NadD block	SENP1 FRET inh	UCH37 inh	ATG4B inh	PLA2 counter	others
Cc1occc1C(=O)N1CCCC(Nc2ccc(C(C)C)cc2)C1 (configuration not stated)	i	i	i	i	50	58
CCC(=O)N1CC2(CC(c3cccc(NC(=O)COc4ccc(Cl)cc4)c3)=NO2)C[C@@H]1C(N)=O (some centres not stated)	nt	nt	nt	i	nt	nt
S=c1[nH]nc(-c2ccccn2)n1N=Cc1ccco1	nt	nt	nt	i	nt	nt
COc1ccc(CCNC(=O)c2ccc([N+](=O)[O-])cc2)cc1	i	i	i	i	i	nt
Cc1nc(N2CCN(C(=O)c3ccco3)CC2)c2c3c(sc2n1)CC(C)CC3 (configuration not stated)	i	i	i	i	i	nt
O=C1NC(=O)/C(=C/c2cccc3ccccc23)S1	i	i	i	i	i	nt
COCCNC(=O)/C(C#N)=C/c1c(N2CCN(c3ccccc3)CC2)nc2c(C)cccn2c1=O	i	i	i	i	40.2	i	ATG4B conf=65.4
Cc1cccc(C)c1OCc1cc(C(=O)NCc2ccc(Cl)s2)no1	i	i	i	i	61	67
COc1ccc2c3c(cccc13)OC2=O	i	i	i	i	i	nt
CC(C)c1ccc(NC2CCCN(C(=O)c3n[nH]c4c3CCC4)C2)cc1 (configuration not stated)	i	i	i	i	55	i	ATG4B conf=60
COc1ccccc1-n1nc(C)cc1N	i	i	i	i	i	nt
Cc1ccc(C=NNC(=O)CC2N=C(Cc3ccccc3)NNC2=O)cc1 (configuration not stated)	nt	nt	nt	i	nt	nt
O=C(NN=Cc1ccc[nH]1)c1ccc2c(c1)OCO2	nt	nt	nt	i	nt	nt
Cc1ccc(/C(=N/Nc2nc3ccccc3s2)C2=C(O)c3ccccc3C2=O)cc1	19.4	34.0	i	nt	45.0	65.0
O=C(CCC(=O)Nc1ccc(Cl)cc1)NN=Cc1ccc2c(c1)OCO2	nt	nt	nt	i	nt	nt
NC(=O)c1sc2nc3c(c(-c4ccco4)c2c1N)CCCC3	i	i	i	i	i	nt
COc1ccc(-n2c(C)c(C(C)=O)c3cc(OCC(N)=O)ccc32)cc1	i	i	i	i	50	58
Cc1cccc(N=C2NC(=O)/C(=C/C=C/c3ccco3)S2)c1C	i	71.8	i	i	83.2	51.2
Cc1ccccc1-c1nnn(Cc2ccc(F)cc2Cl)n1	i	i	i	i	44	i
Cc1nn(-c2ccccc2)cc1C(c1c(N)[nH]c(=S)[nH]c1=O)c1c(N)[nH]c(=S)[nH]c1=O	15.9	i	i	nt	45.7	i
Cc1ccc(C(C)NC(=S)NCc2ccc(F)cc2)c(C)c1 (configuration not stated)	i	i	i	i	43.6	51.6
COc1ccccc1Nc1nn2c(=O)c3ccc(C(=O)N4CCCC(C)C4)cc3nc2s1 (configuration not stated)	i	i	i	i	46	63
CC(C)C(Sc1nc(-c2ccccc2)cc(-c2ccccc2)c1C#N)C(=O)O (configuration not stated)	i	i	i	i	46	i	ATG4B conf=61
CCn1cc(C(=O)OCC(=O)OC2CC(C)CCC2C(C)C)c(=O)c2ccc(C)nc21 (configuration not stated)	i	i	i	i	71	71
CCCCNC(=O)/C=C1\Sc2ccccc2NC1=O	i	i	i	i	i	nt
SMILES	NR3A LBD binder	NadD block	SENP1 FRET inh	UCH37 inh	ATG4B inh	PLA2 counter	others
NNc1nc2ccc(F)cc2s1	i	i	i	i	i	nt
Cc1ccnc(NC(=O)CCC(=O)N(CC(=O)NCc2ccc(F)cc2)CC2CCCO2)c1 (configuration not stated)	i	i	i	i	i	nt
Cc1ccc(Cl)cc1N1CCN(C(=O)CSc2nnc3n2C(C)(C)Cc2ccccc2-3)CC1	i	i	i	i	44.4	69.0
CNC(=S)NN=Cc1cccc(OCc2ccccc2F)c1	nt	nt	nt	i	nt	nt
CC(NC(=O)COc1ccccc1-c1ccccc1)c1ccccc1 (configuration not stated)	i	i	i	i	42.2	52.3
NC(=O)NN=Cc1ccccc1OC(=O)c1cc2ccccc2oc1=O	nt	nt	nt	i	nt	nt
O=C(/C=C/c1cc(Br)ccc1O)c1ccco1	i	i	i	i	i	nt
CCCCCCCCCCCCCCCCCCNc1ccn(C2OC(COP(=O)(O)OCC3OC(n4cc(F)c(=O)[nH]c4=O)CC3O)C(O)C2O)c(=O)n1 (configuration not stated)	i	i	i	nt	42.2	i	ATG4B conf=52.1
CCOc1ccc(C=Nn2cnnc2)cc1	nt	nt	nt	i	nt	nt
COc1cc(C=NNC(=O)c2ccncc2)ccc1OCCN1CCCCC1	nt	nt	nt	i	nt	nt
CCn1cc(C=NNS(=O)(=O)c2ccc(C)cc2)c(C)n1	nt	nt	nt	i	nt	nt
COc1cc(C2Nc3cc(Cl)c(S(N)(=O)=O)cc3S(=O)(=O)N2)ccc1OCc1ccccc1 (configuration not stated)	i	i	i	i	84	85
CCN(CC(=O)Nc1c(C(=O)OC)[nH]c2ccc(Cl)cc12)c1ccc2c(c1)OCO2	i	i	i	i	i	nt
Oc1ccc(C(Cc2ccc3ccccc3n2)=NNc2ccccc2)c(O)c1	nt	nt	nt	i	nt	nt
CCC1=NN2C(=N)/C(=C\c3cccn3-c3c(C)cccc3C)C(=O)N=C2S1	i	i	i	i	84	87
O=C(C=Cc1cccnc1)c1ccccc1	i	i	i	i	i	nt
CCn1cc(C(=O)OCC(=O)c2cc(C)n(-c3cccc(C(F)(F)F)c3)c2C)c(=O)c2ccc(C)nc21	i	i	i	i	75	67
CC(C)c1ccc(NC2CCCN(C(=O)c3ccsc3)C2)cc1 (configuration not stated)	i	i	i	i	77	78
Cc1nc2ccc(NC(=O)c3ccc(Cl)c([N+](=O)[O-])c3)cc2s1	i	i	i	i	i	nt
O=c1[nH]nc(CNc2cccc(C(F)(F)F)c2)c2ccccc12	i	i	i	i	i	nt
Cc1ccc(-n2c(SCC(=O)N/N=C/c3c(C)nn(-c4ccccc4)c3C)nc3ccccc3c2=O)cc1	i	i	i	nt	40.1	i	ATG4B conf=77.6
Fc1ccc(CNC(=S)Nc2cccc(C(F)(F)F)c2)cc1	i	i	i	i	70.9	69.7
COc1ccc(C=N/N=C2/NC(=O)CC(C(=O)O)S2)cc1 (configuration not stated)	nt	nt	nt	i	nt	nt

Screens from PubChem.
